# From ChEMBL document CHEMBL2177085 (J Med Chem, 2012)
# Assays:
# [1] = biological target: RAF proto-oncogene serine/threonine-protein kinase (Homo sapiens) (UniProt P04049); assay: Inhibition of c-RAF assessed as enzyme residual activity at 10 uM relative to untreated control
# Procedure, shortened: (§1)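 Residual kinase activity at 10 μM compound, determined by a commercial kinase profiling service (Millipore) across 15 kinases of different classes. Each compound tested in duplicate.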
# [2] = biological target: Platelet-derived growth factor receptor beta (Homo sapiens) (UniProt P09619); assay: Inhibition of PDGFRbeta assessed as enzyme residual activity at 10 uM relative to untreated control; procedure, shortened: as §1
# Sequence of Platelet-derived growth factor receptor beta (Homo sapiens) (P09619 whole entry): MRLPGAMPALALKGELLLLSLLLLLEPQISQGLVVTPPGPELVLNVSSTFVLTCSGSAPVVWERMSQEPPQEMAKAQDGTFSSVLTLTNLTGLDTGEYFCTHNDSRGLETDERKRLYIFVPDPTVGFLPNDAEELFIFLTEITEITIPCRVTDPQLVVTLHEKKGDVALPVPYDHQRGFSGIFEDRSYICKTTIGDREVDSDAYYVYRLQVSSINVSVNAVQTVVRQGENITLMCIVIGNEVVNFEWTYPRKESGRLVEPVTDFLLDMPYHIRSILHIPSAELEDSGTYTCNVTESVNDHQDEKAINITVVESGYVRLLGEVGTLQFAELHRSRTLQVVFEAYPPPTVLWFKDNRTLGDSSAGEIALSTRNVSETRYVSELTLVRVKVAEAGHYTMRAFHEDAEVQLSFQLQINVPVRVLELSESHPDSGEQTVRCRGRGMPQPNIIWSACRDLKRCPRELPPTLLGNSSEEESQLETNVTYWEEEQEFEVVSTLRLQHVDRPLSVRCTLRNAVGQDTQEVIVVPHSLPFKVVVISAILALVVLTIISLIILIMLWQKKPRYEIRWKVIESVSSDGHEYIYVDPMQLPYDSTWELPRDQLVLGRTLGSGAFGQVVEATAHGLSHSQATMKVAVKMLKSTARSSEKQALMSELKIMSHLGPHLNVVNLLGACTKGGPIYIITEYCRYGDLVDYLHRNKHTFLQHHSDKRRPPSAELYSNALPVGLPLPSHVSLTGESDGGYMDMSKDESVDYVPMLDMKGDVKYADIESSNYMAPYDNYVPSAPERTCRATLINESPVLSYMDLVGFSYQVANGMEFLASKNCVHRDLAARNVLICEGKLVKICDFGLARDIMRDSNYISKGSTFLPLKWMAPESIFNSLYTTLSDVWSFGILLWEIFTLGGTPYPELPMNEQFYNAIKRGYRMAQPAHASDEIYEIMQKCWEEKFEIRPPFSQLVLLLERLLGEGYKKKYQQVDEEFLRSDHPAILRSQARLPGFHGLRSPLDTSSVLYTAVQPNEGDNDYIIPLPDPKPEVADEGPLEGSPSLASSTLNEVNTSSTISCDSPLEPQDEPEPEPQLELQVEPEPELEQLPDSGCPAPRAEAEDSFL
# [3] = biological target: Protein kinase C epsilon type (Homo sapiens) (UniProt Q02156); assay: Inhibition of PKCepsilon assessed as enzyme residual activity at 10 uM relative to untreated control; procedure, shortened: as §1
# Sequence of Protein kinase C epsilon type (Homo sapiens) (Q02156 whole entry): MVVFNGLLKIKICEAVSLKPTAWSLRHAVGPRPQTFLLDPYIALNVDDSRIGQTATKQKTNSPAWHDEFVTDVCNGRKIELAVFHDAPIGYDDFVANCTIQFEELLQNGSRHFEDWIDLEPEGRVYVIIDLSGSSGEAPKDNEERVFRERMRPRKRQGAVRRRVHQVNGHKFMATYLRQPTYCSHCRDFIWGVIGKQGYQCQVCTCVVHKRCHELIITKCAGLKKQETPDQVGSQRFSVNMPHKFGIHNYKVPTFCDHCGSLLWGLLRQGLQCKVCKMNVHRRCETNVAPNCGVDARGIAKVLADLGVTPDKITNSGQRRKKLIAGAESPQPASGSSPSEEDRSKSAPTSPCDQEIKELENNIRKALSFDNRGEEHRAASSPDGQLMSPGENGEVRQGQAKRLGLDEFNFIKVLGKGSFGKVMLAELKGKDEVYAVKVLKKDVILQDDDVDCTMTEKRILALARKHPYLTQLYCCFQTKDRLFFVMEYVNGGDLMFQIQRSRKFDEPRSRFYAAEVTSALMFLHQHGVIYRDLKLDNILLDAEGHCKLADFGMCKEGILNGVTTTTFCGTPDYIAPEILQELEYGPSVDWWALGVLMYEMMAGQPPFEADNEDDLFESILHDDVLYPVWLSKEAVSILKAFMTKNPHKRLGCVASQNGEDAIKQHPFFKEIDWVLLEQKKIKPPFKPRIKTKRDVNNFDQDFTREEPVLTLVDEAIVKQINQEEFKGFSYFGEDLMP
# MKN-45 [4] = assay: Cytotoxic activity against human MKN45 cells assessed as cell viability at 0.5 uM incubated for 5 days by MTT assay; type: functional; conditions: MKN-45, 120 h, read-out: Activity
# Procedure, shortened: (§2)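 MTT viability: exponentially growing cells, 10 000 viable cells/well in RPMI plated overnight, then exposed to test compounds for 3 days (HT-29, Molm-14) or 5 days (Mkn-45) at 37 °C, 5% CO2. MTT added for 4 h, then SDS/HCl solubilization overnight and absorbance read at 562 nm. Viability is expressed relative to untreated cells (100%). Triplicate.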
# MKN-45 [5] = assay: Induction of apoptosis in human MKN45 assessed as accumulation at subG1 phase at 5 uM incubated for 7 days by flow cytometry (reference value: 10.9 +/- 3.2%); type: functional
# [6] = biological target: Protein kinase C gamma type (Homo sapiens) (UniProt P05129); assay: Inhibition of PKCgamma assessed as enzyme residual activity at 10 uM relative to untreated control; procedure, shortened: as §1
# MKN-45 [7] = assay: Cytotoxic activity against human MKN45 cells assessed as cell viability at 10 uM incubated for 5 days by MTT assay; type: functional; conditions: MKN-45, 120 h, read-out: Activity; procedure, shortened: as §2
# MOLM-14 [8] = assay: Cytotoxic activity against human MOLM14 cells assessed as cell viability at 10 uM incubated for 3 days by MTT assay; type: functional; conditions: MOLM-14, 72 h, read-out: Activity; procedure, shortened: as §2
# [9] = biological target: CDK6/cyclin D3 (Homo sapiens) (UniProt P30281+Q00534); assay: Inhibition of CDK6/cyclinD3 assessed as enzyme residual activity at 10 uM relative to untreated control; type: protein-complex assay; procedure, shortened: as §1
# [10] = biological target: Hepatocyte growth factor receptor (Homo sapiens) (UniProt P08581); assay: Inhibition of MET assessed as enzyme residual activity at 10 uM relative to untreated control; procedure, shortened: as §1
# MKN-45 [11] = assay: Cytotoxic activity against human MKN45 cells assessed as cell viability at 20 uM incubated for 5 days by MTT assay; type: functional; conditions: MKN-45, 120 h, read-out: Activity; procedure, shortened: as §2
# MOLM-14 [12] = assay: Cytotoxic activity against human MOLM14 cells assessed as cell viability at 50 uM incubated for 3 days by MTT assay; type: functional; conditions: MOLM-14, 72 h, read-out: Activity; procedure, shortened: as §2
# HUVEC [13] = assay: Induction of apoptosis in human HUVEC assessed as accumulation at subG1 phase at 2.6 uM incubated for 4 days by flow cytometry (reference value: 15.4 +/- 1.5%); type: functional
# [14] = biological target: Vascular endothelial growth factor receptor 2 (Homo sapiens, UniProt P35968); assay: Inhibition of VEGFR2 assessed as enzyme residual activity at 10 uM relative to untreated control; procedure, shortened: as §1
# Sequence of Vascular endothelial growth factor receptor 2 (P35968 whole entry): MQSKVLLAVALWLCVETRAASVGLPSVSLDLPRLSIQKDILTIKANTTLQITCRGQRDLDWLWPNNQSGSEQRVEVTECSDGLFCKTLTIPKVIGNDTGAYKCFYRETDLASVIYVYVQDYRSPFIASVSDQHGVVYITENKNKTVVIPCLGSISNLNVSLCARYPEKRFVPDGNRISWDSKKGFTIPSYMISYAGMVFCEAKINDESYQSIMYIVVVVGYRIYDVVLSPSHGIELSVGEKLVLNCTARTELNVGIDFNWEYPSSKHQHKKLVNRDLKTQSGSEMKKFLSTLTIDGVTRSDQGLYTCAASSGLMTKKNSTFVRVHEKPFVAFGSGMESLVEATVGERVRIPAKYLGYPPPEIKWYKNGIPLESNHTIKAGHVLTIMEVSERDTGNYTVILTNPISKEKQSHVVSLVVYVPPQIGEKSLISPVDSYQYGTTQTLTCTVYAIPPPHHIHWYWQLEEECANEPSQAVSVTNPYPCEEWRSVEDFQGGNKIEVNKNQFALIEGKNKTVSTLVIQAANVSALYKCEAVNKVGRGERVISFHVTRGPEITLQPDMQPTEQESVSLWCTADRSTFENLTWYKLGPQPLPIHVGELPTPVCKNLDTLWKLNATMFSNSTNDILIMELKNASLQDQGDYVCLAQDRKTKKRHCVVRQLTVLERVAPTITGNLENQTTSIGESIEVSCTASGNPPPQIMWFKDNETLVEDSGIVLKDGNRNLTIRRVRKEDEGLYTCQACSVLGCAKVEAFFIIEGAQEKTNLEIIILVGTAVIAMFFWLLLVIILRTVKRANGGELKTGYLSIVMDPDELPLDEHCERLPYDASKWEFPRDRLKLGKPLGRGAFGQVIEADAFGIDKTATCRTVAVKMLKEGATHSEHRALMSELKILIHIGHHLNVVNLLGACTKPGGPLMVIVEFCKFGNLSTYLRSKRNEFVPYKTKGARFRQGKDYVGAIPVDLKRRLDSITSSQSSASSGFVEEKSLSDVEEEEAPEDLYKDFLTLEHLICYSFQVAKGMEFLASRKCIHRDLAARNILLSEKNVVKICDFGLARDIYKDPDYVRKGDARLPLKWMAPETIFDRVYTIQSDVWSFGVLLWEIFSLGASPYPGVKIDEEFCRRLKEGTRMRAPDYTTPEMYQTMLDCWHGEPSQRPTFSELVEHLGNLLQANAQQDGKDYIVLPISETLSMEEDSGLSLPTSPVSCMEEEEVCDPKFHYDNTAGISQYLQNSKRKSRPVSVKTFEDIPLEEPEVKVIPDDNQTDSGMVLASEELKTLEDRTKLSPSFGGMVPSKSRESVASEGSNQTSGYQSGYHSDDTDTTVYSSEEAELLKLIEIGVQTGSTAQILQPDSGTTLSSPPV
# [15] = Inhibition of angiogenesis in chick embryo model assessed as reduction in vessel growth at 26 nM incubated for 24 hrs; type: functional, Gallus gallus
# Procedure, shortened: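 White leghorn eggs incubated at 37.5 °C, 62% humidity. At 70 h, albumen removed and shell windowed. From 75 h, 15 agarose pellets (from a 26 mM DMSO stock in 2% agarose; final concentration 26 nM) placed on the area vasculosa.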
# [16] = biological target: T1, Glycogen synthase kinase-3 beta (Homo sapiens, UniProt P49841); assay: Inhibition of GSK3beta
# Procedure, shortened: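 IC50 determined by a commercial kinase profiling service (Millipore IC50 Profiler); duplicate testing.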
# Target sequence in this assay (P49841 whole entry): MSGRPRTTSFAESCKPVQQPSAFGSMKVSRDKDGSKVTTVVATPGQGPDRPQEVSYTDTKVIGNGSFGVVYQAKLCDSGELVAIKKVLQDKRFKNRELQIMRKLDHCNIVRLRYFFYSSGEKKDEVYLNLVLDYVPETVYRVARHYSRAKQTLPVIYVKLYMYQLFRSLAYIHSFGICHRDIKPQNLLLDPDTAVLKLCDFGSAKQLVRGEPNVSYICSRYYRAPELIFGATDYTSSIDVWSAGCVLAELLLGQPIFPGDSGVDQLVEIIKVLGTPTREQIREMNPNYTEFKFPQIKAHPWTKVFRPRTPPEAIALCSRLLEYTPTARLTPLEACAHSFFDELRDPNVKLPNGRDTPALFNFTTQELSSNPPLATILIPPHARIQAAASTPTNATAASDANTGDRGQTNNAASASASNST
# [17] = biological target: Protein kinase C alpha type (Homo sapiens) (UniProt P17252); assay: Inhibition of PKCalpha assessed as enzyme residual activity at 10 uM relative to untreated control; procedure, shortened: as §1
# MOLM-14 [18] = assay: Cytotoxic activity against human MOLM14 cells assessed as cell viability at 20 uM incubated for 3 days by MTT assay; type: functional; conditions: MOLM-14, 72 h, read-out: Activity; procedure, shortened: as §2
# [19] = biological target: Receptor-type tyrosine-protein kinase FLT3 (Homo sapiens) (UniProt P36888); assay: Inhibition of FLT3 assessed as enzyme residual activity at 10 uM relative to untreated control; procedure, shortened: as §1
# MKN-45 [20] = assay: Induction of apoptosis in human MKN45 assessed as accumulation at subG1 phase at 10 uM incubated for 7 days by flow cytometry (reference value: 10.9 +/- 3.2%); type: functional
# [21] = biological target: Epidermal growth factor receptor (Homo sapiens) (UniProt P00533); assay: Inhibition of EGFR assessed as enzyme residual activity at 10 uM relative to untreated control; procedure, shortened: as §1
# MOLM-14 [22] = assay: Cytotoxic activity against human MOLM14 cells assessed as cell viability at 0.5 uM incubated for 3 days by MTT assay; type: functional; conditions: MOLM-14, 72 h, read-out: Activity; procedure, shortened: as §2
# [23] = biological target: T1, Glycogen synthase kinase-3 beta; assay: Inhibition of GSK3beta assessed as enzyme residual activity at 10 uM relative to untreated control; procedure, shortened: as §1
# Target sequence in this assay (P49841 whole entry, looked up): as the sequence (P49841 whole entry) above
# [24] = biological target: Angiopoietin-1 receptor (Homo sapiens) (UniProt Q02763); assay: Inhibition of TIE2 assessed as enzyme residual activity at 10 uM relative to untreated control; procedure, shortened: as §1
# Sequence of Angiopoietin-1 receptor (Homo sapiens) (Q02763 whole entry): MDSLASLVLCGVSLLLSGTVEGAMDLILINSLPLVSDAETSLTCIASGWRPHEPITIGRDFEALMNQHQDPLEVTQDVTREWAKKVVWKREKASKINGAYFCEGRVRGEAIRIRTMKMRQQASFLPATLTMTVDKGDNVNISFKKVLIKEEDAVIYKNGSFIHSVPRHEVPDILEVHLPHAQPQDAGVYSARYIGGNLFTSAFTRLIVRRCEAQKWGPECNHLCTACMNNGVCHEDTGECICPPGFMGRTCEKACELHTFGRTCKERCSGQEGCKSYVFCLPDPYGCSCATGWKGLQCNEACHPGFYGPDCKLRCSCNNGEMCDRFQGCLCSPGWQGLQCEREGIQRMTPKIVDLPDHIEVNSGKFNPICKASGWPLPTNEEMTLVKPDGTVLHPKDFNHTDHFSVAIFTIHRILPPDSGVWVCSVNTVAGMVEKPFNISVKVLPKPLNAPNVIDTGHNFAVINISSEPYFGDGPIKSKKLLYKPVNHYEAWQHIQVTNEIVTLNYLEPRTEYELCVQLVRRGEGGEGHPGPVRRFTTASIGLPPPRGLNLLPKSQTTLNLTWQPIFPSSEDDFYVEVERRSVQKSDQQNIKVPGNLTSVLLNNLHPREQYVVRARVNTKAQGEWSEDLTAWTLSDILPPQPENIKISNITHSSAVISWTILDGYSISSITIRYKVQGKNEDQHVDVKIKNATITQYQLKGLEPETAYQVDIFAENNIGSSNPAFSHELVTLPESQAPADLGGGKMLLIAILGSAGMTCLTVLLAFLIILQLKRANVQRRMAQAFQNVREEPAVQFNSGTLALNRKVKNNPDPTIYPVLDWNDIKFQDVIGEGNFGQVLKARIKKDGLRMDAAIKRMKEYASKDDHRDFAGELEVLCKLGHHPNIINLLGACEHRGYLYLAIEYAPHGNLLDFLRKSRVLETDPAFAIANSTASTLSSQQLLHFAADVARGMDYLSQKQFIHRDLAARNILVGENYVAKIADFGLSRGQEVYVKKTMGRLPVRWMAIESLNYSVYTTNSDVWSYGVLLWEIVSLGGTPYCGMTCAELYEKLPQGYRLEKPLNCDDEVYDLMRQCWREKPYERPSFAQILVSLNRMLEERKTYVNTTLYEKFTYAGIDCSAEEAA
# [25] = biological target: Cyclin-dependent kinase 1/cyclin B1 (Homo sapiens) (UniProt P06493+P14635); assay: Inhibition of CDK1/cyclinB assessed as enzyme residual activity at 10 uM relative to untreated control; type: protein-complex assay; procedure, shortened: as §1
# MKN-45 [26] = assay: Induction of apoptosis in human MKN45 assessed as accumulation at subG1 phase at 15 uM incubated for 7 days by flow cytometry (reference value: 10.9 +/- 3.2%); type: functional
# MKN-45 [27] = assay: Cytotoxic activity against human MKN45 cells assessed as cell viability at 5 uM incubated for 5 days by MTT assay; type: functional; conditions: MKN-45, 120 h, read-out: Activity; procedure, shortened: as §2
# MKN-45 [28] = assay: Cytotoxic activity against human MKN45 cells assessed as cell viability at 50 uM incubated for 5 days by MTT assay; type: functional; conditions: MKN-45, 120 h, read-out: Activity; procedure, shortened: as §2
# [29] = biological target: Cyclin-dependent kinase 2/cyclin A (Homo sapiens) (UniProt P24941+P20248+P78396); assay: Inhibition of CDK2/cyclinA assessed as enzyme residual activity at 10 uM relative to untreated control; type: protein-complex assay; procedure, shortened: as §1
# MKN-45 [30] = assay: Cytotoxic activity against human MKN45 cells assessed as cell viability at 1 uM incubated for 5 days by MTT assay; type: functional; conditions: MKN-45, 120 h, read-out: Activity; procedure, shortened: as §2
# MKN-45 [31] = assay: Induction of apoptosis in human MKN45 assessed as accumulation at subG1 phase at 20 uM incubated for 7 days by flow cytometry (reference value: 10.9 +/- 3.2%); type: functional
# [32] = biological target: Protein kinase C iota type (Homo sapiens) (UniProt P41743); assay: Inhibition of PKCiota assessed as enzyme residual activity at 10 uM relative to untreated control; procedure, shortened: as §1
# MKN-45 [33] = assay: Induction of apoptosis in human MKN45 assessed as accumulation at subG1 phase at 1 uM incubated for 7 days by flow cytometry (reference value: 10.9 +/- 3.2%); type: functional
# MOLM-14 [34] = assay: Cytotoxic activity against human MOLM14 cells assessed as cell viability at 1 uM incubated for 3 days by MTT assay; type: functional; conditions: MOLM-14, 72 h, read-out: Activity; procedure, shortened: as §2
# HUVEC [35] = assay: Induction of apoptosis in human HUVEC assessed as accumulation at subG1 phase at 0.79 uM incubated for 4 days by flow cytometry (reference value: 15.4 +/- 1.5%); type: functional
# [36] = biological target: T2, Receptor-type tyrosine-protein kinase FLT3 (Homo sapiens, UniProt P36888); assay: Inhibition of FLT3
# T2 sequence (P36888 whole entry): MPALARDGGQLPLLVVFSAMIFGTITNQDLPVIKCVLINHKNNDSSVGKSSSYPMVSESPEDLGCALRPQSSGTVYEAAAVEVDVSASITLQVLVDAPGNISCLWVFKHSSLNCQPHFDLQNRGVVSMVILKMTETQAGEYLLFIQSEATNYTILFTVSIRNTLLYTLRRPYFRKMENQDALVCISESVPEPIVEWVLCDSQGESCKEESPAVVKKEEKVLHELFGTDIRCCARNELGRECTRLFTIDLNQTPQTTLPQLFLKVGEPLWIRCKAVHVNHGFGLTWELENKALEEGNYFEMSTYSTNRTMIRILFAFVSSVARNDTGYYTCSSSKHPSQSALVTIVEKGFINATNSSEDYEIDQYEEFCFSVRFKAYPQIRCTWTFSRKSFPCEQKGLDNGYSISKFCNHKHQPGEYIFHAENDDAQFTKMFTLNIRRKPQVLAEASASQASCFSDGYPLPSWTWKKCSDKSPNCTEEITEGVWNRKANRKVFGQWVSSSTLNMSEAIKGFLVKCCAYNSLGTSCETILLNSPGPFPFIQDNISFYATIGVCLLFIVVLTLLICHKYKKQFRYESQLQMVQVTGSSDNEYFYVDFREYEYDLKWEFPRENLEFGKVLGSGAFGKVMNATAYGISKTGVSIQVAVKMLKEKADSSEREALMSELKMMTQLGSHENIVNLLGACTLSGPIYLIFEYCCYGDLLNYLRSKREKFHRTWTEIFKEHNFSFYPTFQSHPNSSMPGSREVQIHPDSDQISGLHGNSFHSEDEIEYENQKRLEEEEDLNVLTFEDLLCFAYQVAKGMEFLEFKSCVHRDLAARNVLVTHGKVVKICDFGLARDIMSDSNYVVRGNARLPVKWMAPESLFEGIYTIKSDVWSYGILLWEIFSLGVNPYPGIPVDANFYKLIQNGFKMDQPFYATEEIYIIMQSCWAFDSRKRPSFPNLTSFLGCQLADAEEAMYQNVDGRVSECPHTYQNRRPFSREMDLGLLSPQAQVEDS
# Procedure, shortened: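 Run as an outsourced kinase profiling service (Millipore IC50 Profiler), with the protocol referred to the provider. Gives IC50 values and residual activity at 10 μM test compound. Compounds tested in duplicate.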
# HT-29 = assay: Cytotoxic activity against human HT-29 cells assessed as cell viability at 52 uM incubated for 3 days by MTT assay; type: functional; conditions: HT-29, 72 h, read-out: Activity; procedure, shortened: as §2
smiles,measurement,setting,value
COc1cc(C2=C(c3c[nH]c4ncccc34)C(=O)NC2=O)cc(OC)c1OC,Activity,[1],111%
same,Activity,[2],84%
same,Activity,[3],77%
same,viability at 0.5 µM,MKN-45 [4],113%
same,Activity,MKN-45 [5],16.3%
same,Activity,[6],93%
same,viability at 10 µM,MKN-45 [7],58.7%
same,viability at 10 µM,MOLM-14 [8],4.41%
same,Activity,[9],99%
same,Activity,[10],109%
same,viability at 20 µM,MKN-45 [11],57.1%
same,viability at 50 µM,MOLM-14 [12],1.77%
same,Activity,HUVEC [13],49.2%
same,Activity,[14],0%
same,inhibition (INH),[15],61%
same,IC50,[16],≥ 10 µM
same,Activity,[17],89%
same,viability at 20 µM,MOLM-14 [18],3.56%
same,Activity,[19],2%
same,Activity,MKN-45 [20],37.8%
same,Activity,[21],97%
same,viability at 0.5 µM,MOLM-14 [22],65.9%
same,Activity,[23],50%
same,Activity,[24],77%
same,Activity,[25],92%
same,Activity,MKN-45 [26],50.7%
same,viability at 5 µM,MKN-45 [27],86.8%
same,viability at 50 µM,MKN-45 [28],44.7%
same,Activity,[29],94%
same,viability at 1 µM,MKN-45 [30],110%
same,Activity,MKN-45 [31],65.9%
same,Activity,[32],69%
same,Activity,MKN-45 [33],9.3%
same,viability at 1 µM,MOLM-14 [34],38.9%
same,Activity,HUVEC [35],26.7%
COc1cc(C2=C(c3c[nH]c4cccnc34)C(=O)NC2=O)cc(OC)c1OC,Activity,HUVEC [13],16.3%
same,IC50,[36],≥ 1.5 µM
same,viability at 52 µM,HT-29,65.8%
same,inhibition (INH),[15],10%
same,Activity,HUVEC [35],14.2%
